Published values gathered from unrelated publications.
Compare with care: the assays were run in different laboratories.
Observed: cell growth or viability

SMILES	cell line	method	time	IC50
O=C(Nc1ccc(Cl)cc1)c1ccc([N+](=O)[O-])o1	NCI-H2030	resazurin	96 h	1.12 µM
Cc1ccc(-c2ccc(O)cc2)c(C(=C2C=CC(=O)C=C2)c2ccc(O)cc2)c1C#Cc1ccc(O)cc1	MGC-803	MTT	48 h	15 µM
CC1=C(O)C(=O)C=C2C1=CC=C1[C@@]2(C)CC[C@@]2(C)[C@@H]3C[C@](C)(C(=O)OCCCN4C(=O)C5C=CC=CC5C4=O)CC[C@]3(C)CC[C@]12C (stereo partly drawn)	MGC-803	MTT	48 h	0.39 µM
CC(C)n1c(/C=C/C(O)CC(O)CC(=O)O)c(-c2ccc(F)cc2)c2ccccc21 (stereo not drawn)	SW480	SRB	72 h	4.24 µg/mL
CC1(C)[C@@H](O)CC[C@]2(C)[C@H]3C(=O)C=C4[C@@H]5C[C@@](C)(C(=O)O)CC[C@]5(C)CC[C@@]4(C)[C@]3(C)CC[C@@H]12	ECa-109	MTT	48 h	19 µM
C[C@@H]1CCO[C@H]2Cn3cc(C(=O)NCc4ccc(F)cc4F)c(=O)c(O)c3C(=O)N12	COS-7	ATP luminescence	–	360 µM
Nc1ccn([C@@H]2O[C@H](CO)[C@@H](O)C2(F)F)c(=O)n1	143B	resazurin	72 h	0.0089 µM
CC(C)[C@H](N)C(=O)N1CCC[C@H]1B(O)O	Kasumi 1	ATP luminescence	48 h	> 60 µM
CC(C)C[C@H](NC(=O)[C@H](Cc1ccccc1)NC(=O)c1cnccn1)B(O)O	NCI-N87	ATP luminescence	–	0.0091 µM
O=C(c1ccc(OCCN2CCCCC2)cc1)c1c(-c2ccc(O)cc2)sc2cc(O)ccc12	COS-7	ATP luminescence	–	20.1 µM
CC1=C(O)C(=O)C=C2C1=CC=C1[C@@]2(C)CC[C@@]2(C)[C@@H]3C[C@](C)(C(=O)OCCCCCCCCO)CC[C@]3(C)CC[C@]12C	MGC-803	MTT	48 h	0.38 µM
CC[C@@H](C)[C@H](N)C(=O)N1Cc2ccccc2C1	Kasumi 1	ATP luminescence	48 h	> 60 µM
CC1=C(O)C(=O)C=C2C1=CC=C1[C@@]2(C)CC[C@@]2(C)[C@@H]3C[C@](C)(C(=O)OCCO)CC[C@]3(C)CC[C@]12C	MGC-803	MTT	48 h	0.37 µM
O=c1[nH]c(=O)n([C@H]2C[C@H](O)[C@@H](CO)O2)cc1F	FM3A/0	MTT	72 h	0.0032 µM
Cc1cccc(Nc2ccccc2C(=O)O)c1C	mouse Peritoneal macrophage	crystal violet	72 h	> 200 µM
CC(=O)OCCOC(=O)[C@]1(C)CC[C@]2(C)CC[C@]3(C)C4=CC=C5C(=CC(=O)C(O)=C5C)[C@]4(C)CC[C@@]3(C)[C@@H]2C1	MGC-803	MTT	48 h	0.41 µM
C#C[C@@]1(O)[C@@H](CO)O[C@@H](n2ccc(N)nc2=O)[C@@H]1O	FM3A/0	MTT	72 h	0.0016 µM
CC1=C(O)C(=O)C=C2C1=CC=C1[C@@]2(C)CC[C@@]2(C)[C@@H]3C[C@](C)(C(=O)OCCCOc4ccccc4)CC[C@]3(C)CC[C@]12C	MGC-803	MTT	48 h	0.46 µM
OCc1ccc2c(c1C#Cc1ccc(O)cc1)C(c1ccc(O)cc1)(c1ccc(O)cc1)c1cc(O)ccc1-2	MGC-803	MTT	48 h	> 50 µM
CC1=C(O)C(=O)C=C2C1=CC=C1[C@@]2(C)CC[C@@]2(C)[C@@H]3C[C@](C)(C(=O)OCCCCO)CC[C@]3(C)CC[C@]12C	MGC-803	MTT	48 h	0.27 µM
O=C(O)c1cc(O)c(O)c(O)c1	PC-12	MTT	–	> 100 µM
